# Key:
# [1] = test system: Portulaca oleracea; assay: Herbicidal activity against Portulaca oleracea assessed as inhibition of shoot growth at […] measured 7 days post treatment; format: functional; details: 168 h, read-out: GI
# How it was run: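 Petri-dish agar assay. A 10 g/L stock of compound in acetone was mixed into molten agar; the untreated control was agar without compound. Seeds were placed on the agar surface and the cups were covered with glass lids. Incubation was 25 ± 1 °C, 50-55% RH, 12 h light/12 h dark, for 7 days. Root and shoot lengths were measured and growth inhibition calculated against the control, in three replicates.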
# [2] = test system: Echinochloa crus-galli; assay: Herbicidal activity against Echinochloa crus-galli (barnyard grass) assessed as inhibition of shoot growth at […] measured 7 days post treatment; format: functional; design: dose or concentration left out as unconfirmed; details: 168 h, read-out: GI
# [3] = test system: Echinochloa crus-galli; assay: Herbicidal activity against Echinochloa crus-galli (barnyard grass) assessed as inhibition of root growth at […] measured 7 days post treatment; format: functional; design: dose or concentration left out as unconfirmed; details: 168 h, read-out: GI
# [4] = test system: Digitaria sanguinalis; assay: Herbicidal activity against Digitaria sanguinalis (hairy crabgrass) assessed as inhibition of fresh weed plant weights at 600 g ai/ha using pre-emergence treatment protocol under greenhouse conditions relative to untreated control; format: functional
# How it was run: (§1)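 Pre-emergence test in plastic pots kept in a greenhouse at 22-25 °C. Fresh weight of aerial plant parts was measured 20 days later, and percent inhibition calculated relative to water-sprayed controls. Metolachlor served as the positive control. Three replicates were run per concentration.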
# [5] = test system: Portulaca oleracea; assay: Herbicidal activity against Portulaca oleracea assessed as inhibition of root growth at […] measured 7 days post treatment; format: functional; design: dose or concentration left out as unconfirmed; details: 168 h, read-out: GI
# [6] = test system: Echinochloa crus-galli; assay: Herbicidal activity against Echinochloa crus-galli (barnyard grass) assessed as inhibition of fresh weed plant weights at 600 g ai/ha using pre-emergence treatment protocol under greenhouse conditions relative to untreated control; format: functional; how it was run: as §1
# [7] = test system: Portulaca oleracea; assay: Herbicidal activity against Portulaca oleracea assessed as inhibition of fresh weed plant weights at 150 g ai/ha using pre-emergence treatment protocol under greenhouse conditions relative to untreated control; format: functional; how it was run: as §1
# [8] = test system: Echinochloa crus-galli; assay: Herbicidal activity against Echinochloa crus-galli (barnyard grass) assessed as inhibition of fresh weed plant weights at 300 g ai/ha using pre-emergence treatment protocol under greenhouse conditions relative to untreated control; format: functional; how it was run: as §1
# [9] = test system: Convolvulus arvensis; assay: Herbicidal activity against Convolvulus arvensis assessed as inhibition of fresh weed plant weights at 1404 g ai/ha using pre-emergence treatment protocol under field trials conditions measured 30 days post soil treatment relative to untreated control; format: functional; details: 720 h
# [10] = test system: Digitaria sanguinalis; assay: Herbicidal activity against Digitaria sanguinalis (hairy crabgrass) assessed as inhibition of fresh weed plant weights at 150 g ai/ha using pre-emergence treatment protocol under greenhouse conditions relative to untreated control; format: functional; how it was run: as §1
# [11] = test system: Brassica rapa subsp. oleifera; assay: Toxicity against Brassica rapa subsp. oleifera var. JING GUAN 1 assessed as inhibition of fresh weed plant weights at 150 g ai/ha using pre-emergence treatment protocol under greenhouse conditions relative to untreated control; format: organism-based; details: in vivo, other; how it was run: as §1
# [12] = test system: Digitaria sanguinalis; assay: Herbicidal activity against Digitaria sanguinalis (hairy crabgrass) assessed as inhibition of fresh weed plant weights at 300 g ai/ha using pre-emergence treatment protocol under greenhouse conditions relative to untreated control; format: functional; how it was run: as §1
# [13] = test system: Echinochloa crus-galli; assay: Herbicidal activity against Echinochloa crus-galli (barnyard grass) assessed as inhibition of fresh weed plant weights at 150 g ai/ha using pre-emergence treatment protocol under greenhouse conditions relative to untreated control; format: functional; how it was run: as §1
# [14] = test system: Eleusine indica; assay: Herbicidal activity against Eleusine indica assessed as inhibition of fresh weed plant weights at 300 g ai/ha using pre-emergence treatment protocol under greenhouse conditions relative to untreated control; format: functional; how it was run: as §1
# [15] = test system: Eleusine indica; assay: Herbicidal activity against Eleusine indica assessed as inhibition of fresh weed plant weights at 150 g ai/ha using pre-emergence treatment protocol under greenhouse conditions relative to untreated control; format: functional; how it was run: as §1
# [16] = test system: Brassica rapa subsp. oleifera; assay: Toxicity against Brassica rapa subsp. oleifera var. JING GUAN 1 assessed as inhibition of fresh weed plant weights at 600 g ai/ha using pre-emergence treatment protocol under greenhouse conditions relative to untreated control; format: organism-based; details: in vivo, other; how it was run: as §1
# [17] = test system: Digitaria sanguinalis; assay: Herbicidal activity against Digitaria sanguinalis (hairy crabgrass) assessed as inhibition of fresh weed plant weights at 1404 g ai/ha using pre-emergence treatment protocol under field trials conditions measured 30 days post soil treatment relative to untreated control; format: functional; details: 720 h
# [18] = test system: Portulaca oleracea; assay: Herbicidal activity against Portulaca oleracea assessed as inhibition of fresh weed plant weights at 300 g ai/ha using pre-emergence treatment protocol under greenhouse conditions relative to untreated control; format: functional; how it was run: as §1
# [19] = test system: Portulaca oleracea; assay: Herbicidal activity against Portulaca oleracea assessed as inhibition of fresh weed plant weights at 1404 g ai/ha using pre-emergence treatment protocol under field trials conditions measured 30 days post soil treatment relative to untreated control; format: functional; details: 720 h
# [20] = test system: Zea mays; assay: Toxicity against Zea mays var. SHEN DAN 17 (maize) assessed as inhibition of fresh weed plant weights at 300 g ai/ha using pre-emergence treatment protocol under greenhouse conditions relative to untreated control; format: organism-based; details: in vivo, other; how it was run: as §1
# [21] = test system: Eleusine indica; assay: Herbicidal activity against Eleusine indica assessed as inhibition of fresh weed plant weights at 600 g ai/ha using pre-emergence treatment protocol under greenhouse conditions relative to untreated control; format: functional; how it was run: as §1
# [22] = test system: Zea mays; assay: Toxicity against Zea mays var. SHEN DAN 17 (maize) assessed induction of crop injury at 1404 g ai/ha using pre-emergence treatment protocol under field trials conditions measured 30 days post soil treatment; format: organism-based; details: in vivo, other, 720 h
# [23] = test system: Echinochloa crus-galli; assay: Herbicidal activity against Echinochloa crus-galli (barnyard grass) assessed as inhibition of fresh weed plant weights at 1404 g ai/ha using pre-emergence treatment protocol under field trials conditions measured 30 days post soil treatment relative to untreated control; format: functional; details: 720 h
# [24] = test system: Zea mays; assay: Toxicity against Zea mays var. SHEN DAN 17 (maize) assessed as inhibition of fresh weed plant weights at 600 g ai/ha using pre-emergence treatment protocol under greenhouse conditions relative to untreated control; format: organism-based; details: in vivo, other; how it was run: as §1
# [25] = test system: Eleusine indica; assay: Herbicidal activity against Eleusine indica assessed as inhibition of fresh weed plant weights at 1404 g ai/ha using pre-emergence treatment protocol under field trials conditions measured 30 days post soil treatment relative to untreated control; format: functional; details: 720 h
# [26] = test system: Portulaca oleracea; assay: Herbicidal activity against Portulaca oleracea assessed as inhibition of fresh weed plant weights at 600 g ai/ha using pre-emergence treatment protocol under greenhouse conditions relative to untreated control; format: functional; how it was run: as §1
# [27] = test system: Brassica rapa subsp. oleifera; assay: Toxicity against Brassica rapa subsp. oleifera var. JING GUAN 1 assessed as inhibition of fresh weed plant weights at 300 g ai/ha using pre-emergence treatment protocol under greenhouse conditions relative to untreated control; format: organism-based; details: in vivo, other; how it was run: as §1
smiles,measurement,setting,value
Cc1nn(CC(F)(F)F)c(CS(=O)(=O)C2=NOC(C)(C)C2)c1I,inhibition of growth at 100000 µg/mL,[1],62%
same,inhibition of growth,[2],84%
same,inhibition of growth,[3],63%
same,inhibition at 600 g/ha,[4],90%
same,inhibition of growth,[5],75%
same,inhibition at 600 g/ha,[6],100%
Cc1nn(CC(F)(F)F)c(CSC2=NOC(C)(C)C2)c1I,inhibition of growth at 100000 µg/mL,[1],62%
same,inhibition of growth,[2],89%
same,inhibition of growth,[3],86%
same,inhibition at 600 g/ha,[4],54%
same,inhibition of growth,[5],81%
same,inhibition at 600 g/ha,[6],100%
Cc1nn(CC(F)(F)F)c(CSC2=NOC(C)(C)C2)c1Br,inhibition of growth at 100000 µg/mL,[1],54%
same,inhibition of growth,[2],88%
same,inhibition of growth,[3],86%
same,inhibition at 600 g/ha,[4],74%
same,inhibition of growth,[5],80%
same,inhibition at 600 g/ha,[6],82%
CCc1cccc(C)c1N(C(=O)CCl)C(C)COC (configuration not stated) [METOLACHOR],inhibition at 150 g/ha,[7],36%
same,inhibition at 300 g/ha,[8],39%
same,inhibition at 1404 g/ha,[9],47%
same,inhibition at 150 g/ha,[10],43%
same,inhibition of growth at 100000 µg/mL,[1],62%
same,inhibition of growth,[2],88%
same,inhibition of growth,[3],80%
same,inhibition (INH),[11],0%
same,inhibition at 300 g/ha,[12],76%
same,inhibition at 150 g/ha,[13],25%
same,inhibition at 300 g/ha,[14],98%
same,inhibition at 150 g/ha,[15],84%
same,inhibition (INH),[16],11%
same,inhibition at 1404 g/ha,[17],95%
same,inhibition at 300 g/ha,[18],57%
same,inhibition at 1404 g/ha,[19],100%
same,inhibition (INH),[20],2%
same,inhibition at 600 g/ha,[21],97%
same,Activity,[22],0%
same,inhibition at 1404 g/ha,[23],100%
same,inhibition at 600 g/ha,[4],90%
same,inhibition (INH),[24],2%
same,inhibition at 1404 g/ha,[25],99%
same,inhibition of growth,[5],74%
same,inhibition at 600 g/ha,[26],60%
same,inhibition at 600 g/ha,[6],50%
same,inhibition (INH),[27],9%
Cc1nn(CC(F)(F)F)c(CS(=O)(=O)C2=NOC(C)(C)C2)c1Br,inhibition of growth at 100000 µg/mL,[1],62%
same,inhibition of growth,[2],81%
same,inhibition of growth,[3],74%
same,inhibition at 600 g/ha,[4],79%
same,inhibition of growth,[5],80%
same,inhibition at 600 g/ha,[6],100%
Cc1nn(CC(F)(F)F)c(CSC2=NOC(C)(C)C2)c1Cl,inhibition of growth at 100000 µg/mL,[1],54%
same,inhibition of growth,[2],88%
same,inhibition of growth,[3],89%
same,inhibition at 600 g/ha,[4],54%
same,inhibition of growth,[5],75%
same,inhibition at 600 g/ha,[6],81%

# From ChEMBL document CHEMBL3046055, “Synthesis and herbicidal activity of novel N-(2,2,2)-trifluoroethylpyrazole derivatives” (J Agric Food Chem, 2010)
